Test results reported in ChEMBL document CHEMBL5705901, “Exploiting selective BCL-2 family inhibitors to dissect cell survival dependencies and define improved strategies for cancer therapy” (Sci Transl Med, 2015).
The source made the active and inactive calls. No cut-off for these calls is given here.

What was measured:
MOLT-4 = experiment: Induction of apoptosis in human MOLT-4 cells assessed as caspase-3/7 activation at 1 to 667 nM incubated for 4 hrs; type: functional, cell-based; conditions: dose 1-667 nM
Method in brief: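 Molt-4 cells were incubated with increasing concentrations for 4 h, and caspase-3/7 activation was measured. Values are the mean of triplicate experiments ± SD.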

NCI-H1650 [1] = experiment: Antitumor activity against human NCI-H1650 cells xenografted in SCID-bg mouse assessed as maximum tumor growth inhibition at 25 mg/kg, po administered daily for 14 days relative to control; type: functional; conditions: NCI-H1650, 336 h, time 14 day, read-out: TGI
Method in brief: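 NCI-H1650 NSCLC xenografts, ten mice per group. Arms: vehicle; docetaxel iv once at 7.5 mg/kg; oral agent daily for 14 days at 25 mg/kg; and the two combined. TGImax = 100(1 − Tv/Cv) from mean volumes. TGD = 100(T/C − 1) from median times to reach 1 cm3.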

NCI-H1650 [2] = experiment: Synergistic antitumor activity against human NCI-H1650 cells xenografted in SCID-bg mouse assessed as tumor growth delay at 25 mg/kg, po coadministered with docetaxel once daily for 14 days relative to control; type: functional; conditions: time 14 day
Method in brief: (§1)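 Xenografts dosed with oral inhibitor plus intravenous docetaxel. TGImax = 100(1 − Tv/Cv), from mean treated and control tumor volumes; TGD = 100(T/C − 1), from median times to reach 1 cm3. Group size 5 mice (NCI-H747, A549-FP3, EBC-1, OVCAR-5), 8 (NCI-H358), 10 (NCI-H1650).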

NCI-H747 = experiment: Synergistic antitumor activity against human NCI-H747 cells xenografted in po dosed SCID-bg mouse assessed as maximum tumor growth inhibition in presence of docetaxel relative to control; type: functional; method in brief: as §1
A549 [3] = experiment: Synergistic antitumor activity against 3 times passaged human A549 cells xenografted in po dosed SCID mouse assessed as maximum tumor growth inhibition in presence of docetaxel relative to control; type: functional; method in brief: as §1
A549 [4] = experiment: Synergistic antitumor activity against 3 times passaged human A549 cells xenografted in po dosed SCID mouse assessed as tumor growth delay in presence of docetaxel relative to control; type: functional; method in brief: as §1
EBC-1 = experiment: Synergistic antitumor activity against human EBC-1 cells xenografted in po dosed SCID-bg mouse assessed as tumor growth delay in presence of docetaxel relative to control; type: functional; method in brief: as §1
OVCAR-5 [5] = experiment: Antitumor activity against human OVCAR-5 xenografted in po dosed SCID mouse assessed as maximum tumor growth inhibition relative to control; type: functional
OVCAR-5 [6] = experiment: Antitumor activity against human OVCAR-5 xenografted in po dosed SCID mouse assessed as tumor growth delay relative to control; type: functional
Method in brief: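 Tumor volume-based endpoints. TGD = 100(T/C − 1), where T and C are the median times for the treated and control groups to reach 1 cm3. Groups were five mice for NCI-H747 and OVCAR-5 and eight for NCI-H358. Docetaxel was given intravenously and the test agent orally.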

NCI-H358 = experiment: Synergistic antitumor activity against human NCI-H358 cells xenografted in po dosed SCID mouse assessed as tumor growth delay in presence of docetaxel relative to control; type: functional; method in brief: as §1
[7] = Toxicity in po dosed SCID mouse assessed as body weight loss in presence of docetaxel relative to control; type: organism-based; conditions: in vivo
[8] = Toxicity in Sprague-Dawley rat assessed as inhibition of granulopoiesis by measuring reduction in neutrophil count at 7 mg/kg, po administered daily for 5 days measured on day 6 by microscopic analysis relative to control; type: organism-based; conditions: in vivo, 144 h, time 6 day
Method in brief: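 Male Sprague-Dawley rats, n = 10 per group: docetaxel 5 mg/kg i.v. once, or oral inhibitor daily for 5 days (30, 50 or 7 mg/kg depending on agent), alone or combined with docetaxel, against vehicles. Total neutrophil and platelet counts in blood collected on day 6; Tukey-Kramer test versus vehicle.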

MDA-MB-468 = experiment: Induction of apoptosis in human MDA-MB-468 cells assessed as increase in caspase cleavage incubated for 48 hrs in presence of docetaxel by immunoblot analysis; type: functional, cell-based
MDA-MB-361 = experiment: Induction of apoptosis in human MDA-MB-361 cells assessed as accumulation of cells with sub-G0-G1 DNA content at 1 uM incubated for 48 hrs in presence of docetaxel by flow cytometric analysis; type: functional, cell-based
NCI-H146 = experiment: Induction of apoptosis in Bcl-xl dependent human NCI-H146 cells assessed as accumulation of caspase-dependent sub G0-G1 DNA content upto 5000 nM incubated for 24 hrs by fluorescence-activated cell sorting analysis; type: functional, cell-based
Method in brief: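 NCI-H146 cells were preincubated for 1 h with or without the caspase inhibitor Z-VAD-fmk (75 μM). They were then exposed to increasing concentrations for 24 h. Sub-G0-G1 DNA content was measured by fluorescence-activated cell sorting.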

MDA-MB-231 = experiment: Synergistic antiproliferative activity against human MDA-MB-231 cells assessed as reduction in cell viability by measuring bliss sum score incubated for 72 hrs in presence of docetaxel by CellTiter-Glo cell vaibility assay; type: functional
HCC1806 = experiment: Synergistic antiproliferative activity against human HCC1806 cells assessed as reduction in cell viability by measuring bliss sum score incubated for 72 hrs in presence of docetaxel by CellTiter-Glo cell vaibility assay; type: functional
HCC38 = experiment: Synergistic antiproliferative activity against human HCC38 cells assessed as reduction in cell viability by measuring bliss sum score incubated for 72 hrs in presence of docetaxel by CellTiter-Glo cell vaibility assay; type: functional
[9] = Synergistic antiproliferative activity against human HCC1500 cells assessed as reduction in cell viability by measuring bliss sum score incubated for 72 hrs in presence of docetaxel by CellTiter-Glo cell vaibility assay; type: functional
Hs-578T = experiment: Synergistic antiproliferative activity against human Hs-578T cells assessed as reduction in cell viability by measuring bliss sum score incubated for 72 hrs in presence of docetaxel by CellTiter-Glo cell vaibility assay; type: functional
NCI-H522 = experiment: Synergistic antiproliferative activity against human NCI-H522 cells assessed as reduction in cell viability by measuring bliss sum score incubated for 72 hrs in presence of docetaxel by CellTiter-Glo cell vaibility assay; type: functional
NCI-H661 = experiment: Synergistic antiproliferative activity against human NCI-H661 cells assessed as reduction in cell viability by measuring bliss sum score incubated for 72 hrs in presence of docetaxel by CellTiter-Glo cell vaibility assay; type: functional
SK-OV-3 = experiment: Synergistic antiproliferative activity against human SK-OV-3 cells assessed as reduction in cell viability by measuring bliss sum score incubated for 72 hrs in presence of docetaxel by CellTiter-Glo cell vaibility assay; type: functional
ZR-75-30 = experiment: Antagonistic antiproliferative activity against human ZR-75-30 cells assessed as reduction in cell viability by measuring bliss sum score incubated for 72 hrs in presence of docetaxel by CellTiter-Glo cell vaibility assay; type: functional
HCC2218 = experiment: Antagonistic antiproliferative activity against human HCC2218 cells assessed as reduction in cell viability by measuring bliss sum score incubated for 72 hrs in presence of docetaxel by CellTiter-Glo cell vaibility assay; type: functional
MDA-MB-436 = experiment: Antagonistic antiproliferative activity against human MDA-MB-436 cells assessed as reduction in cell viability by measuring bliss sum score incubated for 72 hrs in presence of docetaxel by CellTiter-Glo cell vaibility assay; type: functional

In the case of `Cc1c(-c2ccc(N3CCc4cccc(C(=O)Nc5nc6ccccc6s5)c4C3)nc2C(=O)O)cnn1CC12CC3CC(CC(C3)C1)C2`, the Activity (MOLT-4) is reported as “Active”, the inhibition in vivo at 25 mg/kg (NCI-H1650 [1]) is reported as 48% and the Activity (NCI-H1650 [2]) is reported as 170%. For the same compound, the TGI (NCI-H747) was 84%, the TGI (A549 [3]) was 74% and the Activity (A549 [4]) was 131%. For the same compound, the Activity (EBC-1) was 94%, the TGI (OVCAR-5 [5]) was 34% and the Activity (OVCAR-5 [6]) was 54%. The Activity (NCI-H358) was 233%, the Activity [7] was under 9% and the Activity [8] was “Non-Toxic”.
For `CC1(C)CCC(c2ccc(Cl)cc2)=C(CN2CCN(c3ccc(C(=O)NS(=O)(=O)c4ccc(N[C@H](CCN5CCOCC5)CSc5ccccc5)c(S(=O)(=O)C(F)(F)F)c4)cc3)CC2)C1` [NAVITOCLAX], the Activity (MDA-MB-468) was “Active” and the Activity (MDA-MB-361) was “Active”.
In the case of `CN(C)CC#Cc1ccc(OCCCc2sc(N3CCc4cccc(C(=O)Nc5nc6ccccc6s5)c4C3)nc2C(=O)O)c(F)c1` [A-1155463], the Activity (NCI-H146) is reported as “Active”, the Activity_index (MDA-MB-231) is reported as 277 and the Activity_index (HCC1806) is reported as 224. It also gave an Activity_index (HCC38) of 42, an Activity_index [9] of 146 and an Activity_index (Hs-578T) of 62. It also gave an Activity_index (NCI-H522) of 242, an Activity_index (NCI-H661) of 94 and an Activity_index (SK-OV-3) of 747. For the same compound, the Activity_index (ZR-75-30) was -265, the Activity_index (HCC2218) was -250 and the Activity_index (MDA-MB-436) was -96.
